This is an account of results in ChEMBL document CHEMBL1629587, “Discovery of a small-molecule inhibitor of {beta}-1,6-glucan synthesis” (2009).

For assay [1], the system named is Candida albicans. Nature of the assay: Inhibition of hyphal elongation of Candida albicans ATCC 24433 at 4 ug/ml after 24 hrs by microscopy. In kind it is functional, organism-based. Put shortly:
(§1)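 Hyphae induced in HFM-7 medium (Lee's medium also used) on type I collagen-coated wells, drug 0, 1, 4 or 16 μg/ml; static culture at 37°C, viewed by light microscopy after 6 h or 24 h.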

Assay [2] concerns Saccharomyces cerevisiae. Nature of the assay: Inhibition of mannan synthesis in Saccharomyces cerevisiae AY-10 assessed as reduction in [14C]glucose incorporation at 0.078 to 1.25 ug/ml after 3 hrs. It counts as functional, organism-based. Put shortly: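 Exponential cells in RPMI 1640 at A595 about 0.6, pulse-labelled with [14C]glucose 2 μCi/ml plus drug at 30°C, sampled at 1 and 3 h. Cell wall fractionated: mannan from 3% NaOH extracts at 80°C by Fehling's reaction; residue digested with Zymolyase 100T (1 mg/ml), insoluble part = chitin; β-1,3-glucan = total glucan minus dialysed β-1,6-glucan. Scintillation counting; % change versus untreated.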

The test system of assay [3] is Saccharomyces cerevisiae. Briefly: Fungicidal activity against Saccharomyces cerevisiae YPH500 after 24 hrs by microdilution method. To be noted: YPH500, 24 h. In kind it is functional. Put shortly: (§2)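 Fungicidal concentration: after the MIC plate read, 4 μl from each well transferred into 200 μl MOPS-buffered RPMI, incubated 24 h at 30°C; MFC = lowest drug concentration with no visible growth.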
On the technique in general: Broth dilution looks for growth in wells or tubes with falling amounts of substance.

For assay [4], the system named is Candida albicans. Briefly: Inhibition of hyphal elongation of Candida albicans ATCC 24433 at 1 ug/ml after 24 hrs by microscopy. In kind it is functional, organism-based. Put shortly: as §1
Assay [5] relates to Saccharomyces cerevisiae. Nature of the assay: Fungicidal activity against Saccharomyces cerevisiae CT-2a mutant after 24 hrs by microdilution method. It counts as functional.
A further assay has as its system Kluyveromyces marxianus. Briefly: Antifungal activity against Candida kefyr ATCC 46764 after 24 hrs by microdilution method. In kind it is functional. To be noted: ATCC 46764, 24 h. In outline:
(§3)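 CLSI broth microdilution run at 30°C instead of standard temperature; starting inoculum 1 × 10^3 to 3 × 10^3 cells/ml; DMSO under 1% final. Endpoints: MIC-0 = lowest concentration giving an optically clear well; MIC-2 = 50% drop versus drug-free control in absorbance at 570 nm with alamar blue redox indicator, used because treated cells clump.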

The next assay has as its system PC-6. Nature of the assay: Cytotoxicity against human PC6 cells. In kind it is functional. In outline:
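Human PC-6 lung cancer cells; growth inhibition read as GI50; DMSO kept below 0.5% final for human cells.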

For assay [6], the system named is Nakaseomyces glabratus. Nature of the assay: Antifungal activity against Candida glabrata IFO0622 after 24 hrs by microdilution method. It counts as functional. As to conditions: IFO0622, 24 h. In outline:
as §3

For assay [7], the system named is Nakaseomyces glabratus. Nature of the assay: Antifungal activity against Candida glabrata ATCC 200918 after 24 hrs by microdilution method. In kind it is functional. To be noted: ATCC 200918, 24 h. In outline:
as §3

Assay [8] concerns Candida albicans. Briefly: Fungicidal activity against Candida albicans ATCC 24433 after 24 hrs by microdilution method. It counts as functional. To be noted: ATCC 24433, 24 h. In outline: as §2
Another assay deals with Cryptococcus neoformans. Briefly: Antifungal activity against Cryptococcus neoformans ATCC 90112 after 24 hrs by microdilution method. In kind it is functional. As to conditions: ATCC 90112, 24 h. In outline:
as §3

The test system of the next assay is Aspergillus flavus. Briefly: Antifungal activity against Aspergillus flavus ATCC 64025 after 24 hrs by microdilution method. As to conditions: ATCC 64025, 24 h. It counts as functional. In outline:
as §3

Assay [9] relates to Saccharomyces cerevisiae. Briefly: Fungicidal activity against Saccharomyces cerevisiae CT-1a mutant after 24 hrs by microdilution method. In kind it is functional.
Assay [10] deals with Nakaseomyces glabratus. Briefly: Fungistatic activity aganist Candida glabrata IFO0622assessed as growth inhibition at 1 to 16 ug/ml by time-kill study. To be noted: IFO0622. In kind it is functional, organism-based. In outline: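 Exponentially growing cells suspended at 1 × 10^4 cells/ml in RPMI 1640 with or without drug, shaken gently at 30°C; samples taken at 2, 4, 8, 24 and 48 h, diluted and spread on SDA, colonies counted after overnight incubation at 30°C to give viable cell numbers.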

For the next assay, the system named is Aspergillus fumigatus. Briefly: Antifungal activity against Aspergillus fumigatus ATCC 36607 after 24 hrs by microdilution method. In kind it is functional. To be noted: ATCC 36607, 24 h. Put shortly: as §3
The test system of a further assay is Staphylococcus aureus. Nature of the assay: Antibacterial activity against Staphylococcus aureus 209P. In kind it is functional.

Molecules are shown by their SMILES. Values after ≈ are worked out from the molar mass of the structure shown. Active and inactive are the calls of the source. The calls are words filed in the database; no cut-off is given here. Where only a bound is given, the exact number is not on record here.

With `CCc1c(C)c(C#N)c2nc3ccccc3n2c1NCCN(CC)CC`, the inhibition result with Candida albicans [1] and in the assay with Candida albicans [4] was “Active” each time. Moreover, the inhibition result in the assay with Saccharomyces cerevisiae [2] is “inactive”. The minimal fungicidal concentration (MFC) with Saccharomyces cerevisiae [3] and in the assay with Candida albicans [8] was above 32 µg/mL throughout. The MIC in the assay with Saccharomyces cerevisiae [5] was above 64 µg/mL; with Kluyveromyces marxianus, 2 µg/mL (≈ 5.72 µM); against Nakaseomyces glabratus [6], 2 µg/mL (≈ 5.72 µM); in the assay with Nakaseomyces glabratus [7] it was 4 µg/mL (≈ 11.4 µM); in the assay with Cryptococcus neoformans, above 32 µg/mL; against Aspergillus flavus it was above 32 µg/mL. Also, the MIC was 8 µg/mL (≈ 22.9 µM) with Saccharomyces cerevisiae [9], above 32 µg/mL against Aspergillus fumigatus and above 32 µg/mL in the assay on Staphylococcus aureus. For the same compound, the MIC50 against Kluyveromyces marxianus was 1 µg/mL (≈ 2.86 µM); in the assay on Nakaseomyces glabratus [6] it was 1 µg/mL (≈ 2.86 µM); in the assay on Nakaseomyces glabratus [7], 4 µg/mL (≈ 11.4 µM); against Cryptococcus neoformans, above 32 µg/mL; with Aspergillus flavus, above 32 µg/mL; in the assay on Aspergillus fumigatus, above 32 µg/mL. The compound further displayed a concentration for 50% growth inhibition (GI50) with PC-6 above 16 µg/mL. Also, in the assay on Nakaseomyces glabratus [10], the Activity entry is “Dose-dependent effect”.

The term MFC denotes the lowest tested concentration that kills the fungus rather than only halting it. The low end stands for more potent killing, the high end for less potent killing. The term MIC denotes the lowest concentration that inhibits growth of the organism. As usually defined, the MIC50 is the lowest concentration that inhibits either 50% of growth or 50% of the strains tested, depending on the study. Lower therefore signals higher susceptibility. Usually GI50 stands for the concentration that inhibits growth by half. A low value points to more potent growth inhibition.
